The results in this text go back to ChEMBL document CHEMBL3804796, “Discovery of Novel 3,3-Disubstituted Piperidines as Orally Bioavailable, Potent, and Efficacious HDM2-p53 Inhibitors” (ACS Med Chem Lett, 2016).

For the experiment, the system named is MOLT-4. As to the kind of experiment: Antiproliferative activity against human MOLT4 cells expressing wild type p53 after 72 hrs by CellTitre-Glo assay. The experiment is classed as functional, cell-based. Put shortly:
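Cell lines exposed to compound for 72 h; viability read by CellTiter-Glo and IC50 derived. p53 coding-region mutation status of each line established by direct sequencing.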

Each structure is given as a SMILES string. Active and inactive are the calls of the source. The rule behind the calls is not given here.

As for `CCC[C@H]1N(C(=O)c2cnccc2C(F)(F)F)CCC[C@@]1(Oc1csc(C(F)(F)F)c1)C(=O)N1CCN(c2ccccc2OCCCC(=O)O)CC1`, the outcome was Active.
